Measured values taken from ChEMBL document CHEMBL3804761, “Synthesis of a stable and orally bioavailable englerin analogue” (Bioorg Med Chem Lett, 2016).

Legend:
Type in all cases: functional
NCI-H522 = experiment: Growth inhibition of human NCI-H522 cells incubated for 48 hrs by sulforhodamine B assay; conditions: NCI-H522, 48 h
Outline: (§1)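 NCI 60-cell-line panel, standard protocol. Cells exposed to compound for two days, growth read by sulforhodamine B staining. Tested at five 10-fold dilutions, top concentration 100 µM, to give dose-response curves.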

NCI-H226 [1] = experiment: Growth inhibition of human NCI-H226 cells incubated for 48 hrs by sulforhodamine B assay; conditions: NCI-H226, 48 h; outline: as §1
KM12 = experiment: Growth inhibition of human KM12 cells incubated for 48 hrs by sulforhodamine B assay; conditions: KM12, 48 h; outline: as §1
M14 = experiment: Growth inhibition of human M14 cells assessed as cell growth at 10 uM incubated for 48 hrs by sulforhodamine B assay relative to control; conditions: M14, 48 h, read-out: Activity
Outline: (§2)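 Run in the standard NCI 60-cell-line screen. Cells were exposed to drug for two days, and the read-out was sulforhodamine B staining. Compound was tested at a single final concentration of 10 µM in every line, and results are reported as growth percent.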

SK-MEL-5 = experiment: Growth inhibition of human SK-MEL-5 cells assessed as cell growth at 10 uM incubated for 48 hrs by sulforhodamine B assay relative to control; conditions: SK-MEL-5, 48 h, read-out: Activity; outline: as §2
[2] = Growth inhibition of human UACC62 cells assessed as cell growth at 10 uM incubated for 48 hrs by sulforhodamine B assay relative to control; conditions: UACC-62, 48 h, read-out: Activity
Outline: (§3)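 NCI 60-cell line standard protocol, one-dose screen: single final concentration 10 µM, 2-day drug exposure, sulforhodamine B (SRB) endpoint; read-out is growth percent relative to untreated control.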

[3] = Growth inhibition of human Caki1 cells assessed as cell growth at 10 uM incubated for 48 hrs by sulforhodamine B assay relative to control; conditions: CAKI-1, 48 h, read-out: Activity; outline: as §2
[4] = Growth inhibition of human COLO205 cells assessed as cell growth at 10 uM incubated for 48 hrs by sulforhodamine B assay relative to control; conditions: COLO 205, 48 h, read-out: Activity; outline: as §2
HT-29 = experiment: Growth inhibition of human HT-29 cells assessed as cell growth at 10 uM incubated for 48 hrs by sulforhodamine B assay relative to control; conditions: HT-29, 48 h, read-out: Activity; outline: as §2
[5] = Growth inhibition of human OVCAR8 cells incubated for 48 hrs by sulforhodamine B assay; conditions: OVCAR-8, 48 h; outline: as §1
[6] = Growth inhibition of human MOLT4 cells assessed as cell growth at 10 uM incubated for 48 hrs by sulforhodamine B assay relative to control; conditions: MOLT-4, 48 h, read-out: Activity; outline: as §2
NCI-H460 = experiment: Growth inhibition of human NCI-H460 cells incubated for 48 hrs by sulforhodamine B assay; conditions: NCI-H460, 48 h; outline: as §1
[7] = Growth inhibition of human OVCAR8 cells assessed as cell growth at 10 uM incubated for 48 hrs by sulforhodamine B assay relative to control; conditions: OVCAR-8, 48 h, read-out: Activity; outline: as §2
U-251 = experiment: Growth inhibition of human U251 cells incubated for 48 hrs by sulforhodamine B assay; conditions: U-251, 48 h
Outline: (§4)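 Tested in the standard NCI 60-cell-line protocol with two-day drug exposure and a sulforhodamine B endpoint. Compounds were first screened at a single final concentration of 10 µM, reported as growth percent. They were then run as five 10-fold dilutions starting from a high concentration of 100 µM to give dose-response curves.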

[8] = Growth inhibition of human SF539 cells incubated for 48 hrs by sulforhodamine B assay; conditions: SF-539, 48 h; outline: as §1
MDA-MB-468 = experiment: Growth inhibition of human MDA-MB-468 cells assessed as cell growth at 10 uM incubated for 48 hrs by sulforhodamine B assay relative to control; conditions: MDA-MB-468, 48 h, read-out: Activity; outline: as §2
[9] = Growth inhibition of human HCT116 cells assessed as cell growth at 10 uM incubated for 48 hrs by sulforhodamine B assay relative to control; conditions: HCT-116, 48 h, read-out: Activity; outline: as §2
[10] = Growth inhibition of human TK10 cells assessed as cell growth at 10 uM incubated for 48 hrs by sulforhodamine B assay relative to control; conditions: TK-10, 48 h, read-out: Activity; outline: as §3
NCI-H226 [11] = experiment: Growth inhibition of human NCI-H226 cells assessed as cell growth at 10 uM incubated for 48 hrs by sulforhodamine B assay relative to control; conditions: NCI-H226, 48 h, read-out: Activity; outline: as §2
[12] = Growth inhibition of human SW620 cells assessed as cell growth at 10 uM incubated for 48 hrs by sulforhodamine B assay relative to control; conditions: SW-620, 48 h, read-out: Activity; outline: as §2
A549 [13] = experiment: Growth inhibition of human A549/ATCC cells incubated for 48 hrs by sulforhodamine B assay; conditions: A549, 48 h; outline: as §1
[14] = Growth inhibition of human SF268 cells incubated for 48 hrs by sulforhodamine B assay; conditions: SF-268, 48 h; outline: as §1
MDA-MB-231 = experiment: Growth inhibition of human MDA-MB-231 cells incubated for 48 hrs by sulforhodamine B assay; conditions: MDA-MB-231, 48 h; outline: as §1
MDA-MB-435 = experiment: Growth inhibition of human MDA-MB-435 cells assessed as cell growth at 10 uM incubated for 48 hrs by sulforhodamine B assay relative to control; conditions: MDA-MB-435, 48 h, read-out: Activity; outline: as §2
MCF7 = experiment: Growth inhibition of human MCF7 cells assessed as cell growth at 10 uM incubated for 48 hrs by sulforhodamine B assay relative to control; conditions: MCF7, 48 h, read-out: Activity; outline: as §2
NCI/ADR-RES = experiment: Growth inhibition of human NCI/ADR-RES cells assessed as cell growth at 10 uM incubated for 48 hrs by sulforhodamine B assay relative to control; conditions: read-out: Activity; outline: as §2
A549 [15] = experiment: Growth inhibition of human A549/ATCC cells assessed as cell growth at 10 uM incubated for 48 hrs by sulforhodamine B assay relative to control; conditions: A549, 48 h, read-out: Activity; outline: as §2
SK-MEL-2 = experiment: Growth inhibition of human SK-MEL-2 cells assessed as cell growth at 10 uM incubated for 48 hrs by sulforhodamine B assay relative to control; conditions: SK-MEL-2, 48 h, read-out: Activity; outline: as §2
[16] = Growth inhibition of human SW620 cells incubated for 48 hrs by sulforhodamine B assay; conditions: SW-620, 48 h; outline: as §4
[17] = read-out: pLC50 (the source's name) (converted)

For `CC(C)[C@@]12C[C@@H](NC(=O)CO)[C@@](C)(O1)[C@@H]1CC[C@@H](C)[C@H]1[C@@H]2OC(=O)/C=C/c1ccccc1`, the GI50 (NCI-H522) was 19.1 µM, the LC50 (NCI-H522) was > 50.1 µM and the TGI (NCI-H522; read-out: pTGI (converted)) was > 50.1 µM. The GI50 (NCI-H226 [1]) was 25.1 µM, the LC50 (NCI-H226 [1]) was > 50.1 µM and the TGI (NCI-H226 [1]; read-out: pTGI (converted)) was > 50.1 µM. The GI50 (KM12) was 20 µM, the LC50 (KM12) was > 50.1 µM and the TGI (KM12; read-out: pTGI (converted)) was > 50.1 µM. For the same compound, the growth at 10 µM (M14) was 103%, the growth at 10 µM (SK-MEL-5) was 90.6% and the growth at 10 µM [2] was 92.1%. The growth at 10 µM [3] was 61.1%, the growth at 10 µM [4] was 96.4% and the growth at 10 µM (HT-29) was 93%. The GI50 [5] was 4.79 µM, the LC50 (concentration killing 50% of cells) [5] was > 50.1 µM and the TGI ([5]; read-out: pTGI (converted)) was > 50.1 µM. For the same compound, the growth at 10 µM [6] was 76%, the GI50 (NCI-H460) was 17 µM and the CC50 (NCI-H460; [17]) was > 50.1 µM. For the same compound, the TGI (NCI-H460; read-out: pTGI (converted)) was > 50.1 µM, the growth at 10 µM [7] was 51.5% and the GI50 (U-251) was 15.5 µM. The LC50 (concentration giving 50% net cell kill) (U-251) was > 50.1 µM, the TGI (U-251; read-out: pTGI (converted)) was > 50.1 µM and the GI50 [8] was 42.7 µM. For the same compound, the LC50 [8] was > 50.1 µM, the TGI ([8]; read-out: pTGI (converted)) was > 50.1 µM and the growth at 10 µM (MDA-MB-468) was 91.3%. It also gave a growth at 10 µM [9] of 85.8%, a growth at 10 µM [10] of 102% and a growth at 10 µM (NCI-H226 [11]) of 90.8%. For the same compound, the growth at 10 µM [12] was 109%, the GI50 (A549 [13]) was 13.5 µM and the LC50 (A549 [13]) was > 50.1 µM. For the same compound, the TGI (A549 [13]; read-out: pTGI (converted)) was > 50.1 µM, the GI50 [14] was 14.8 µM and the LC50 (lethal concentration, 50% net cell kill) [14] was > 50.1 µM. For the same compound, the TGI ([14]; read-out: pTGI (converted)) was > 50.1 µM, the GI50 (MDA-MB-231) was 24.5 µM and the CC50 (MDA-MB-231; [17]) was > 50.1 µM. The TGI (MDA-MB-231; read-out: pTGI (converted)) was > 50.1 µM, the growth at 10 µM (MDA-MB-435) was 94.6% and the growth at 10 µM (MCF7) was 94.4%. For the same compound, the growth at 10 µM (NCI/ADR-RES) was 42.9%, the growth at 10 µM (A549 [15]) was 91.7% and the growth at 10 µM (SK-MEL-2) was 101%. For the same compound, the GI50 [16] was 22.4 µM, the LC50 (50% lethal concentration) [16] was > 50.1 µM and the TGI ([16]; read-out: pTGI (converted)) was > 50.1 µM.
